Test results from article PMC2924166 (Proteins, 2009).
pKd: −log10 of the molar value.

What was measured:
Type in all cases: binding
WT CaM1–148 = WT CaM1–148 (Rattus norvegicus, UniProt P0DP29); test: Fluorescence anisotropy titration of Fl-CaMKIIp with WT CaM1–148
[1] = Equilibrium calcium titration of CaM, sites I and II; details: pH 7.4, 22°C
Summary of the method: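 Recombinant CaM constructs (1–148, 1–80) at 2 μM were used alone or with 10 μM CaMKII CaM-binding-domain peptide (residues 290–309, 1:5). CaCl2 was titrated to 1 nM–0.01 M. Phe fluorescence was read at ex 250/em 280 nm. Free Ca2+ came from 0.1 μM Oregon Green, or XRhod5F with peptide. Runs were done ≥3 times, normalized, and fit by nonlinear least squares to ΔG1, ΔG2.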

[2] = Equilibrium calcium titration of CaM, sites III and IV; details: pH 7.4, 22°C
[3] = Calcium affinity of fluorescent indicator dyes; details: higher affinity for calcium
[4] = peptide equivalent 0, 2 μM CaM, 50 mM HEPES, 100 mM KCl, 1 mM MgCl2, 0.05 mM EGTA, 5 mM NTA, Oregon Green, repeated at least three times

CC[C@H](C)[C@H](NC(=O)[C@H](C)NC(=O)CNC(=O)[C@H](CCCCN)NC(=O)[C@H](CC(C)C)NC(=O)[C@H](CCCCN)NC(=O)[C@H](CCCNC(=N)N)NC(=O)[C@H](CCCNC(=N)N)NC(=O)[C@H](C)NC(=O)[C@H](CC(N)=O)NC(=O)[C@H](Cc1ccccc1)NC(=O)[C@H](CCCCN)NC(=O)[C@H](CCCCN)NC(=O)[C@@H](N)CC(C)C)C(=O)N[C@@H](CC(C)C)C(=O)N[C@H](C(=O)N[C@H](C(=O)N[C@@H](CCSC)C(=O)N[C@@H](CC(C)C)C(=O)N[C@@H](C)C(=O)O)[C@@H](C)O)[C@@H](C)O [CaMKIIp]
level of saturation of CaMKIIp by CaM1–148 (WT CaM1–148; 10 μM CaM1–148, 23 nM calcium): less than 10% | level of saturation of CaMKIIp by CaM1–148 (WT CaM1–148; 10 μM CaM1–148, 311 nM calcium): more than 95% | pKd (WT CaM1–148; Kd of (Ca^2+)4-CaM1–148 for Fl-CaMKIIp, 10 mM CaCl2, stoichiometric range, upper limit): ≥ 8.00 | concentration of apo CaM-CaMKIIp in presence of 5 eq. CaMKIIp (WT CaM1–148; apo, 2 μM CaM, 10 μM CaMKIIp): ≤ 10%

CaM1–80: N-domain fragment of calmodulin, residues 1–80
ΔG1 of calcium binding, sites I and II [1, 4]: -5.92 ± 0.38 kcal/mol | ΔGc, sites I and II ([1]; peptide equivalent 0): -1.73 ± 0.68 kcal/mol | ΔGc, sites I and II ([1]; peptide equivalent 5 (CaMKIIp)): -3.38 ± 1.18 kcal/mol

CaM76–148: C-domain fragment of calmodulin, residues 76–148
ΔG1 of calcium binding, sites III and IV [2, 4]: -5.45 ± 0.51 kcal/mol | ΔGc, sites III and IV ([2]; peptide equivalent 0): -4.57 ± 1.15 kcal/mol | ΔGc, sites III and IV ([2]; peptide equivalent 5 (CaMKIIp)): -2.81 ± 0.47 kcal/mol

XRhod5F
lower Kd for calcium versus Oregon Green [3]: ~ 20 fold
